Source: ChEMBL document CHEMBL1687824, “Overexpression of patA and patB, which encode ABC transporters, is associated with fluoroquinolone resistance in clinical isolates of Streptococcus pneumoniae” (2011)
Values after ≈ are worked out from the molar mass of the structure shown.

Tests used:
Format in all cases: functional
Streptococcus pneumoniae [1] = experiment: Antibacterial activity against fluoroquinolone-resistant Streptococcus pneumoniae M83 FQ-R overexpressing patA, patB by standardized agar doubling dilution method in presence of 50 uM sodium orthovanadate efflux pump inhibitor
In short: (§1)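 MIC by agar doubling dilution per BSAC guidelines; strains pregrown in brain heart infusion broth 24 h, 37°C, 5% CO2. MICs measured alone and with efflux pump inhibitors reserpine (20 μg/ml) or sodium orthovanadate (50 μM); synergy defined as ≥2-dilution MIC reduction in presence of inhibitor.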

Streptococcus pneumoniae [2] = experiment: Antibacterial activity against fluoroquinolone-resistant Streptococcus pneumoniae M100 FQ-R overexpressing patA, patB by standardized agar doubling dilution method in presence of 20 ug/ml reserpine efflux pump inhibitor; in short: as §1
Streptococcus pneumoniae [3] = experiment: Antibacterial activity against Streptococcus pneumoniae M87B overexpressing patA, patB and inactivated patB with single mutation by standardized agar doubling dilution method
In short: (§2)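 MICs were determined by agar doubling dilution following BSAC guidelines, with no efflux inhibitor. Strains were grown in brain heart infusion broth for 24 h at 37°C in 5% CO2. Species identity was confirmed by Gram stain, optochin sensitivity and capsule test. Control strain R6 was tested alongside.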

Streptococcus pneumoniae [4] = experiment: Antibacterial activity against Streptococcus pneumoniae M306 overexpressing patA, patB and inactivated patB with single mutation by standardized agar doubling dilution method
In short: (§3)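 MICs determined by BSAC standardized agar doubling dilution. Strains were grown in brain heart infusion broth for 24 h at 37°C in 5% CO2. Inhibitor arms had reserpine at 20 μg/ml or sodium orthovanadate at 50 μM in the agar. Mutants were made by transforming magellan2 insertion amplimers into clinical isolates and selecting on spectinomycin 100 mg/liter, with a no-DNA spontaneous-mutation control.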

Streptococcus pneumoniae [5] = experiment: Antibacterial activity against Streptococcus pneumoniae M50B overexpressing patA, patB and inactivated patB with single mutation by standardized agar doubling dilution method in presence of 50 uM sodium orthovanadate efflux pump inhibitor
In short: (§4)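 MICs were determined by BSAC agar doubling dilution in the presence of sodium orthovanadate at 50 μM. Cultures were grown in BHI broth for 24 h at 37°C in 5% CO2, with R6 as control. Synergy was defined as an MIC reduction of ≥2 dilutions with the inhibitor present.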

Streptococcus pneumoniae [6] = experiment: Antibacterial activity against Streptococcus pneumoniae M50B overexpressing patA, patB and inactivated patB with single mutation by standardized agar doubling dilution method; in short: as §2
Streptococcus pneumoniae [7] = experiment: Antibacterial activity against dye-resistant Streptococcus pneumoniae M46 DR overexpressing patA, patB by standardized agar doubling dilution method; in short: as §2
Streptococcus pneumoniae [8] = experiment: Antibacterial activity against fluoroquinolone-resistant Streptococcus pneumoniae M100 FQ-R overexpressing patA, patB by standardized agar doubling dilution method in presence of 50 uM sodium orthovanadate efflux pump inhibitor; in short: as §1
Streptococcus pneumoniae [9] = experiment: Antibacterial activity against fluoroquinolone, dye-resistant Streptococcus pneumoniae M74 overexpressing patA, patB by standardized agar doubling dilution method in presence of 50 uM sodium orthovanadate efflux pump inhibitor
In short: (§5)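 MIC by agar doubling dilution following BSAC guidelines. Strains grown in brain heart infusion broth 24 h at 37°C in 5% CO2. Where an efflux pump inhibitor applies, MIC redetermined with reserpine at 20 μg/ml or sodium orthovanadate at 50 μM. Synergy taken as a fall in MIC of ≥2 dilutions with inhibitor present. Dye resistance defined relative to R6 (both dyes ≥2 dilutions higher).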

Streptococcus pneumoniae [10] = experiment: Antibacterial activity against Streptococcus pneumoniae M311 overexpressing patA, patB and inactivated patA with single mutation by standardized agar doubling dilution method in presence of 20 ug/ml reserpine efflux pump inhibitor; in short: as §3
Streptococcus pneumoniae [11] = experiment: Antibacterial activity against Streptococcus pneumoniae M304 overexpressing patA, patB and inactivated patA with single mutation by standardized agar doubling dilution method; in short: as §3
Streptococcus pneumoniae [12] = experiment: Antibacterial activity against Streptococcus pneumoniae M308 overexpressing patA, patB and inactivated patB with single mutation by standardized agar doubling dilution method; in short: as §3
Streptococcus pneumoniae [13] = experiment: Antibacterial activity against fluoroquinolone-resistant Streptococcus pneumoniae M83 FQ-R overexpressing patA, patB by standardized agar doubling dilution method
In short: (§6)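 Clinical S. pneumoniae isolates grown in BHI broth 24 h at 37°C in 5% CO2. MICs by agar doubling dilution per BSAC guidelines, alone or with efflux inhibitor reserpine (20 μg/ml) or sodium orthovanadate (50 μM). Synergy defined as ≥2-dilution MIC reduction in presence of inhibitor.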

Streptococcus pneumoniae [14] = experiment: Antibacterial activity against Streptococcus pneumoniae M310 overexpressing patA, patB and inactivated patB with single mutation by standardized agar doubling dilution method; in short: as §3
Streptococcus pneumoniae [15] = experiment: Antibacterial activity against Streptococcus pneumoniae M87B overexpressing patA, patB and inactivated patB with single mutation by standardized agar doubling dilution method in presence of 50 uM sodium orthovanadate efflux pump inhibitor; in short: as §4
Streptococcus pneumoniae [16] = experiment: Antibacterial activity against fluoroquinolone-resistant Streptococcus pneumoniae M97 FQ-R overexpressing patA, patB by standardized agar doubling dilution method in presence of 50 uM sodium orthovanadate efflux pump inhibitor; in short: as §1
Streptococcus pneumoniae [17] = experiment: Antibacterial activity against Streptococcus pneumoniae M315 overexpressing patA, patB and inactivated patA with single mutation by standardized agar doubling dilution method; in short: as §3
Streptococcus pneumoniae [18] = experiment: Antibacterial activity against Streptococcus pneumoniae M302 overexpressing patA, patB and inactivated patA with single mutation by standardized agar doubling dilution method; in short: as §3
Streptococcus pneumoniae [19] = experiment: Antibacterial activity against Streptococcus pneumoniae M307 overexpressing patA, patB and inactivated patB with single mutation by standardized agar doubling dilution method in presence of 50 uM sodium orthovanadate efflux pump inhibitor; in short: as §3
Streptococcus pneumoniae [20] = experiment: Antibacterial activity against Streptococcus pneumoniae M309 overexpressing patA, patB and inactivated patB with single mutation by standardized agar doubling dilution method in presence of 50 uM sodium orthovanadate efflux pump inhibitor; in short: as §3
Streptococcus pneumoniae [21] = experiment: Antibacterial activity against fluoroquinolone-resistant Streptococcus pneumoniae M79 FQ-R overexpressing patA, patB by standardized agar doubling dilution method; in short: as §6
Streptococcus pneumoniae [22] = experiment: Antibacterial activity against Streptococcus pneumoniae M305 overexpressing patA, patB and inactivated patB with single mutation by standardized agar doubling dilution method; in short: as §3
Streptococcus pneumoniae [23] = experiment: Antibacterial activity against Streptococcus pneumoniae M87A overexpressing patA, patB and inactivated patA with single mutation by standardized agar doubling dilution method in presence of 20 ug/ml reserpine efflux pump inhibitor
In short: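 MICs were determined by BSAC agar doubling dilution in the presence of reserpine at 20 μg/ml. Strains were grown in BHI broth for 24 h at 37°C in 5% CO2, with R6 as control. Synergy was defined as an MIC drop of ≥2 dilutions with the inhibitor.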

Streptococcus pneumoniae [24] = experiment: Antibacterial activity against Streptococcus pneumoniae M46A overexpressing patA, patB and inactivated patA with single mutation by standardized agar doubling dilution method; in short: as §2
Streptococcus pneumoniae [25] = experiment: Antibacterial activity against Streptococcus pneumoniae M305 overexpressing patA, patB and inactivated patB with single mutation by standardized agar doubling dilution method in presence of 20 ug/ml reserpine efflux pump inhibitor; in short: as §3
Streptococcus pneumoniae [26] = experiment: Antibacterial activity against Streptococcus pneumoniae M87A overexpressing patA, patB and inactivated patA with single mutation by standardized agar doubling dilution method in presence of 50 uM sodium orthovanadate efflux pump inhibitor; in short: as §4
Streptococcus pneumoniae [27] = experiment: Antibacterial activity against fluoroquinolone, dye-resistant Streptococcus pneumoniae M296 overexpressing patA, patB by standardized agar doubling dilution method in presence of 50 uM sodium orthovanadate efflux pump inhibitor; in short: as §5
Streptococcus pneumoniae [28] = experiment: Antibacterial activity against wild type Streptococcus pneumoniae M3 NCTC 7466 type 2 by standardized agar doubling dilution method in presence of 50 uM sodium orthovanadate efflux pump inhibitor; in short: as §1

CC[n+]1c(-c2ccccc2)c2cc(N)ccc2c2ccc(N)cc21.[Br-] [HOMIDIUM BROMIDE]
MIC (Streptococcus pneumoniae [1]): 4 µg/mL | MIC (Streptococcus pneumoniae [2]): 0.25 µg/mL | MIC (Streptococcus pneumoniae [3]): 0.5 µg/mL | MIC (Streptococcus pneumoniae [4]): 0.25 µg/mL | MIC (Streptococcus pneumoniae [5]): 0.5 µg/mL | MIC (Streptococcus pneumoniae [6]): 0.5 µg/mL | MIC (Streptococcus pneumoniae [7]): 16 µg/mL | MIC (Streptococcus pneumoniae [8]): 1 µg/mL | MIC (Streptococcus pneumoniae [9]): 1 µg/mL | MIC (Streptococcus pneumoniae [10]): 0.5 µg/mL | MIC (Streptococcus pneumoniae [11]): 0.5 µg/mL | MIC (Streptococcus pneumoniae [12]): 0.25 µg/mL | MIC (Streptococcus pneumoniae [13]): 8 µg/mL | MIC (Streptococcus pneumoniae [14]): 16 µg/mL | MIC (Streptococcus pneumoniae [15]): 0.5 µg/mL | MIC (Streptococcus pneumoniae [16]): 1 µg/mL | MIC (Streptococcus pneumoniae [17]): 0.25 µg/mL | MIC (Streptococcus pneumoniae [18]): 0.5 µg/mL | MIC (Streptococcus pneumoniae [19]): 2 µg/mL | MIC (Streptococcus pneumoniae [20]): 8 µg/mL | MIC (Streptococcus pneumoniae [21]): 2 µg/mL | MIC (Streptococcus pneumoniae [22]): 0.5 µg/mL | MIC (Streptococcus pneumoniae [23]): 0.5 µg/mL | MIC (Streptococcus pneumoniae [24]): 0.5 µg/mL | MIC (Streptococcus pneumoniae [25]): 0.5 µg/mL | MIC (Streptococcus pneumoniae [26]): 0.5 µg/mL | MIC (Streptococcus pneumoniae [27]): 2 µg/mL | MIC (Streptococcus pneumoniae [28]): 0.3 µg/mL

O=C(O)c1cn(C2CC2)c2cc(N3CCNCC3)c(F)cc2c1=O [CIPROFLOXACIN]
MIC (Streptococcus pneumoniae [1]): 1 µg/mL | MIC (Streptococcus pneumoniae [2]): 2 µg/mL | MIC (Streptococcus pneumoniae [3]): 8 µg/mL (≈ 24.1 µM) | MIC (Streptococcus pneumoniae [4]): 4 µg/mL (≈ 12.1 µM) | MIC (Streptococcus pneumoniae [5]): 4 µg/mL | MIC (Streptococcus pneumoniae [6]): 4 µg/mL (≈ 12.1 µM) | MIC (Streptococcus pneumoniae [7]): 0.25 µg/mL (≈ 0.754 µM) | MIC (Streptococcus pneumoniae [8]): 1 µg/mL | MIC (Streptococcus pneumoniae [9]): 64 µg/mL | MIC (Streptococcus pneumoniae [10]): 4 µg/mL | MIC (Streptococcus pneumoniae [11]): 4 µg/mL (≈ 12.1 µM) | MIC (Streptococcus pneumoniae [12]): 2 µg/mL (≈ 6.04 µM) | MIC (Streptococcus pneumoniae [13]): 64 µg/mL (≈ 193 µM) | MIC (Streptococcus pneumoniae [14]): 4 µg/mL (≈ 12.1 µM) | MIC (Streptococcus pneumoniae [15]): 8 µg/mL | MIC (Streptococcus pneumoniae [16]): 8 µg/mL | MIC (Streptococcus pneumoniae [17]): 2 µg/mL (≈ 6.04 µM) | MIC (Streptococcus pneumoniae [18]): 4 µg/mL (≈ 12.1 µM) | MIC (Streptococcus pneumoniae [19]): 8 µg/mL | MIC (Streptococcus pneumoniae [20]): 2 µg/mL | MIC (Streptococcus pneumoniae [21]): 32 µg/mL (≈ 96.6 µM) | MIC (Streptococcus pneumoniae [22]): 8 µg/mL (≈ 24.1 µM) | MIC (Streptococcus pneumoniae [23]): 8 µg/mL | MIC (Streptococcus pneumoniae [24]): 0.12 µg/mL (≈ 0.362 µM) | MIC (Streptococcus pneumoniae [25]): 8 µg/mL | MIC (Streptococcus pneumoniae [26]): 8 µg/mL | MIC (Streptococcus pneumoniae [27]): 8 µg/mL | MIC (Streptococcus pneumoniae [28]): 1 µg/mL
